Experimental data published in ChEMBL document CHEMBL5214993, “Fragment Optimization of Reversible Binding to the Switch II Pocket on KRAS Leads to a Potent, In Vivo Active KRASG12C Inhibitor” (J Med Chem, 2022).
Calls of active or inactive are those of the source. No cut-off for these calls is given here.

Assays:
[1] = system: LS-513; test: cells; settings: Homo sapiens, LS-513, 120 h
[2] = Toxicity in NOG mouse assessed as change in body weight at 40 to 80 mg/kg, ip; assay type: organism-based; settings: in vivo, dose 40-80 mg/kg
Summary of the method: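 Female NOG mice with subcutaneous NCI-H358 xenografts, randomized at mean 160 mm3 into groups of n = 8. Dosed ip 40 mg/kg once weekly or 40 mg/kg on 2 consecutive days weekly, in 25% HP-γ-CD at 10 mL/kg, with a vehicle control group. Body weight recorded daily.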

[3] = system: NCI-H358; test: Antiproliferative activity against human NCI-H358 cells harboring KRAS G12C mutant incubated for 3 days by celltiter glo luminescent assay; assay type: functional, cell-based; settings: NCI-H358, 72 h
[4] = system: NCI-H358; test: Antitumor activity against human NCI-H358 cells xenografted in NOG mouse model assessed as induction of apoptosis at 40 mg/kg, ip administered for 3 days and measured at 6 hrs post last dose; assay type: functional, organism-based; settings: time 3.0 day
Summary of the method: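 Female NOG mice, 7–8 weeks old, bearing subcutaneous NCI-H358 tumors (5 million cells in Matrigel, right flank), randomized at mean 180 mm3, n = 5 per group and time point. […] Tumors frozen 6 h after last dose; cleaved caspase 3 measured in tumor lysates.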

[5] = cells; settings: Homo sapiens, GP2d, 120 h
[6] = Binding affinity to KRAS G12V/S39C-BIT mutant (unknown origin) assessed as dissociation constant by HSQC NMR spectroscopy analysis; set-up: species or system Homo sapiens
[7] = molecular target: GTPase KRas (Homo sapiens, UniProt P01116, G12V); test: Binding affinity to KRAS G12V mutant (unknown origin) assessed as dissociation constant by HSQC NMR spectroscopy analysis
Chain of GTPase KRas (Homo sapiens, UniProt P01116, G12V) (P01116 whole entry G12V): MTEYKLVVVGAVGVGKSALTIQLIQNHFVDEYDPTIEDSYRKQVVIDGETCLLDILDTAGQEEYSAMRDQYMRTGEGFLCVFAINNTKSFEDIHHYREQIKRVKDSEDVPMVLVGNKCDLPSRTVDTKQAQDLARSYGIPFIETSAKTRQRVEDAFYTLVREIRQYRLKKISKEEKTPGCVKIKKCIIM
Summary of the method: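 KD was fitted from chemical shift perturbations and reported as mean ± SD. Reported as <10 μM when shifts were near saturation at the first point, >2000 μM when dose-responsive but unfittable, and >10,000 μM when there were no shifts at 500 μM.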

[8] = molecular target: SOS1-KRAS (Homo sapiens, UniProt P01116, G12C)
Chain of SOS1-KRAS (P01116 whole entry G12C, looked up): as the sequence (P01116 whole entry G12V) above, with V12C counted along it

[9] = molecular target: GTPase KRas (Homo sapiens, UniProt P01116, G12C)
Chain of GTPase KRas (Homo sapiens, UniProt P01116, G12C) (P01116 whole entry G12C): as the sequence (P01116 whole entry G12V) above, with V12C counted along it

[10] = system: GTPase KRas (Homo sapiens), P01116 [G12C]
Chain of GTPase KRas (Homo sapiens), P01116 [G12C] (P01116 whole entry G12C): as the sequence (P01116 whole entry G12V) above, with V12C counted along it

[11] = molecular target: GTPase KRas (Homo sapiens, UniProt P01116, G12D); test: Binding affinity to KRAS G12D mutant (unknown origin) assessed as dissociation constant by HSQC NMR spectroscopy analysis
Chain of GTPase KRas (Homo sapiens, UniProt P01116, G12D) (P01116 whole entry G12D): as the sequence (P01116 whole entry G12V) above, with V12D counted along it

[12] = system: NCI-H358; test: Antiproliferative activity against human NCI-H358; assay type: functional, cell-based

Kd [6] [µM]	SMILES	Kd [7] [µM]	other results
	C=CC(=O)N1CCN(c2cc(-c3noc([C@@]4(C)CCCc5sc(N)c(C#N)c54)n3)nc(N3CCN(C)C[C@@H]3C)c2)CC1		EC50 [1]: > 4 µM; Activity [2]: Toxic; EC50 [3]: 0.026 µM; Activity [4]: Active; EC50 [5]: > 4 µM
116	N#Cc1c(N)sc2c1CCCC2		
	CC1(C(=O)O)CCCc2sc(N)c(C#N)c21 (stereo not given)	1160	
	C=CC(=O)Nc1cccc(-c2noc([C@@]3(C)CCCc4sc(N)c(C#N)c43)n2)c1		IC50 [8]: > 10 µM; Ki [9]: 8.6 µM; Kinact [10]: 1.1 h⁻¹
	N#Cc1c(N)sc2c1C(C(=O)Nc1ccccc1)CCC2 (stereo not given)	1270	
> 10000	N#Cc1ccsc1N		
	C[C@]1(c2nc(-c3cccc(N)c3)no2)CCCc2sc(N)c(C#N)c21	< 10	Kd [11]: > 2000 µM
	Cc1noc(C2(C)CCCc3sc(N)c(C#N)c32)n1 (stereo not given)	20	
297	N#Cc1c(N)sc2ccccc12		
	C=CC(=O)Nc1ccc(-c2noc([C@@]3(C)CCCc4sc(N)c(C#N)c43)n2)cc1		IC50 [8]: > 10 µM; Ki [9]: 24.1 µM; Kinact [10]: 0.7 h⁻¹
	C[C@]1(c2nc(-c3ccc(N)cc3)no2)CCCc2sc(N)c(C#N)c21	< 10	Kd [11]: > 2000 µM
162	N#Cc1c(N)sc2c1CCCCC2		
143	CCc1c(C)sc(N)c1C#N		
	C=CC(=O)N1CCN(c2nc(=O)n(-c3c(C)ccnc3C(C)C)c3nc(-c4c(O)cccc4F)c(F)cc23)[C@@H](C)C1 [SOTORASIB]		EC50 [12]: 0.006 µM; EC50 [3]: 0.0064 µM
> 2000	N#Cc1csc2c1CCCC2		
193	N#Cc1c(N)sc2c1CCC2		
	C=CC(=O)N1CCN(c2cccc(-c3noc([C@@]4(C)CCCc5sc(N)c(C#N)c54)n3)c2)CC1		IC50 [8]: 3.29 µM; Ki [9]: 7.5 µM; Kinact [10]: 0.3 h⁻¹
	CC1(C(=O)Nc2ccccc2)CCCc2sc(N)c(C#N)c21 (stereo not given)	1180	
> 10000	Oc1cccc(F)c1-c1ncccc1F		
	CNC(=O)C1(C)CCCc2sc(N)c(C#N)c21 (stereo not given)	> 2000	
> 10000	COC(=O)c1c(N)sc2c1CCCC2		
> 10000	CN(C)c1cccc2cccc(Cl)c12		
1220	Nc1nc2c(C(F)(F)F)cccc2s1		
21	CC1CCCc2sc(N)c(C#N)c21 (stereo not given)		
715	Nc1nc2c(s1)CCCC2		

SMILES	Kd [6] [µM]	Kd [7] [µM]	other results
CC1(C)CCCc2sc(N)c(C#N)c21	< 10	15	
